Assay results published in ChEMBL document CHEMBL1127349, “6,7,8,9-Tetrahydro-N,N-di-n-propyl-3H-benzindol-8-amines. Derivatives as potent and orally active serotonin 5-HT1A receptor agonists” (J Med Chem, 1994).
Activity calls are given as the source filed them. No cut-off for these calls is given here.

Experiments:
Rattus norvegicus [1] = test: The concentration yielding a half maximal decrease of the 5-HTP was determined in rat brain hemispheres; inactive at 50 umol/kg; assay type: functional, organism-based
How it was run: (§1)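 Reserpine-pretreated (5 mg/kg sc, 18 h) male Sprague-Dawley rats, 200–300 g; compounds in saline given sc. DOPA and 5-HTP in limbic system, striatum and hemispheres measured by HPLC with electrochemical detection. Dose–response curves of 4–6 doses (n = 4) per area, fitted to variable-slope sigmoid on log data to give ED50.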

Rattus norvegicus [2] = test: The concentration yielding a half maximal decrease of the DOPA was determined in rat brain hemispheres; inactive at 50 umol/kg; assay type: functional, organism-based; how it was run: as §1
Rattus norvegicus [3] = test: The concentration yielding a half maximal decrease of the DOPA was determined in rat brain striatum; Partial response at 50 umol/kg; assay type: functional, organism-based
Rattus norvegicus [4] = test: The concentration yielding a half maximal decrease of the 5-HTP was determined in rat brain striatum; inactive at 50 umol/kg; assay type: functional, organism-based; how it was run: as §1
Rattus norvegicus [5] = test: The concentration yielding a half maximal decrease of the DOPA was determined in rat limbic system; Partial response at 50 umol/kg; assay type: functional, organism-based
Rattus norvegicus [6] = test: The concentration yielding a half maximal decrease of the 5-HTP was determined in rat limbic system; Partial response at 50 umol/kg; assay type: functional, organism-based; how it was run: as §1
Rattus norvegicus [7] = test: Motor activity was measured by motility testing on injecting the compound subcutaneously into rats at the dose of 12.5 uM/Kg; assay type: functional
How it was run: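 Rats given reserpine 5 mg/kg sc 18 h beforehand, then test compound sc in neck (n = 4). Placed singly in photocell motility meters straight after dosing; counts recorded for 30 min, gross behaviour observed throughout. Value as counts/30 min with SEM.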

Rattus norvegicus [8] = species: Rattus norvegicus; test: Log concentration to inhibit 5-HTP accumulation was determined in rat brain hemispheres; assay type: functional; how it was run: as §1
Rattus norvegicus [9] = test: The concentration yielding a half maximal decrease of the DOPA was determined in rat brain hemispheres; inactive at 3.1 umol/kg; assay type: functional, organism-based; how it was run: as §1
D(2) dopamine receptor = D(2) dopamine receptor (Rattus norvegicus, UniProt P61169); test: Displacement of the radioligand [3H]spiperone from D2 receptor
D(2) dopamine receptor, sequence (P61169 whole entry): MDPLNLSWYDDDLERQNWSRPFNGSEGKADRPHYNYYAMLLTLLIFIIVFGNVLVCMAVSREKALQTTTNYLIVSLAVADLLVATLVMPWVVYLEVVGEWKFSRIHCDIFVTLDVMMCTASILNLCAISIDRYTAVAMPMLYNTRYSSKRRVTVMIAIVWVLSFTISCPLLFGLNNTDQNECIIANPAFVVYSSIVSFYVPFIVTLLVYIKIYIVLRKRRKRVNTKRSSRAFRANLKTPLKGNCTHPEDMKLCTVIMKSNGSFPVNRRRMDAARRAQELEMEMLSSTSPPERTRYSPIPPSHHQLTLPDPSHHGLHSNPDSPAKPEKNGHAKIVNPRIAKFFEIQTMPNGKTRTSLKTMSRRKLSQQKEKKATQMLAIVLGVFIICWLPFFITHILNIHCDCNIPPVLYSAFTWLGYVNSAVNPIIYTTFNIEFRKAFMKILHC
How it was run: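 Rat striatal membranes in 50 mM potassium phosphate buffer, incubated with 0.5 nM [3H]spiperone (3 mg tissue) 10 min at 37 °C. Nonspecific binding defined with 10 μM 6,7-ADTN. IC50 converted to Ki by Cheng–Prusoff; 3–7 experiments, each concentration in triplicate.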

Rattus norvegicus [10] = test: The concentration yielding a half maximal decrease of the DOPA was determined in rat brain striatum; inactive at 3.1 umol/kg; assay type: functional, organism-based
[11] = Bioavailability in rats after 5 mg/kg (i.v.) and 40 mg/kg (p.o.) administration; assay type: ADME, organism-based; conditions: rat, in vivo, po
How it was run: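 Male Sprague-Dawley rats; oral group starved 18 h, compared with iv dosing. Blood sampled up to 12 h, levels by GC/MS. Absolute oral availability F (po/iv) from ratio of AUCs of blood concentration–time curves, po n = 5, iv n = 3.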

[12] = Area under the curve after intravenous administration at a dose of 2 umol/kg; assay type: ADME; conditions: in vivo
[13] = Half life in plasma after administration of 2 umol/kg dose perorally; assay type: ADME, organism-based; conditions: po
Rattus norvegicus [14] = test: The concentration yielding a half maximal decrease of the DOPA was determined in rat limbic system; inactive at 3.1 umol/kg; assay type: functional, organism-based
Rattus norvegicus [15] = species: Rattus norvegicus; test: Log concentration to inhibit 5-HTP accumulation was determined in rat limbic system; assay type: functional; how it was run: as §1
[16] = Maximum concentration in plasma after administration of 10 umol/kg dose perorally; assay type: ADME, organism-based; set-up: dose 10 umol/kg, route oral; conditions: po
How it was run: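 Male Sprague-Dawley rats starved 18 h, dosed orally. Blood samples over up to 12 h, drug quantified by GC/MS against internal standard (2–1000 pmol/mL standard curve). Cmax read from concentration–time curve; SEM, n = 4–6.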

Rattus norvegicus [17] = species: Rattus norvegicus; test: The concentration yielding a half maximal decrease of the 5-HTP was determined in rat limbic system; assay type: functional; how it was run: as §1
[18] = Time taken to reach maximum concentration after administration of 10 umol/kg dose perorally; assay type: ADME, organism-based; conditions: in vivo, po
How it was run: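 Male Sprague-Dawley rats, starved 18 h for the oral arm, dosed iv or po. Blood sampled at intervals up to 12 h. Compound measured by GC/mass spectrometry against an internal standard, with a standard curve over 2–1000 pmol/mL in blank blood. tmax read from concentration–time curves, n = 4–6.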

Rattus norvegicus [19] = species: Rattus norvegicus; test: The concentration yielding a half maximal decrease of the 5-HTP was determined in rat brain striatum; assay type: functional; how it was run: as §1
Rattus norvegicus [20] = species: Rattus norvegicus; test: The concentration yielding a half maximal decrease of the 5-HTP was determined in rat brain hemispheres; assay type: functional; how it was run: as §1
Rattus norvegicus [21] = test: Ratio of the 5HTP-accumulation decrease in limbic regions of oral to that of sc administration; assay type: functional, Limbic system
How it was run: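 Ratio of ED50 for decrease of limbic 5-HTP accumulation after oral versus sc dosing in reserpine-pretreated rats; 5-HTP measured by HPLC with electrochemical detection.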

Rattus norvegicus [22] = species: Rattus norvegicus; test: Log concentration to inhibit 5-HTP accumulation was determined in rat brain striatum; assay type: functional; how it was run: as §1
[23] = Time taken to reach maximum concentration after administration of 2 umol/kg dose intravenously; assay type: ADME, organism-based; conditions: in vivo, iv
Rattus norvegicus [24] = test: Motor activity was measured by motility testing on injecting the compound subcutaneously into rats at the dose of 0.02 umol/kg (1a) and 3.5 umol/kg (1b)
[25] = Maximum concentration in plasma after administration of 2 umol/kg dose intravenously; assay type: ADME, organism-based; set-up: dose 2 umol/kg, route intravenous; conditions: iv
Rattus norvegicus [26] = species: Rattus norvegicus; test: The concentration yielding a half maximal decrease of the DOPA was determined in rat limbic system. pED50 values in parenthesis; assay type: functional
Rattus norvegicus [27] = test: The concentration yielding a half maximal decrease of the 5-HTP was determined in rat limbic system; inactive at 11 umol/kg; assay type: functional, organism-based; how it was run: as §1
Rattus norvegicus [28] = test: The concentration yielding a half maximal decrease of the 5-HTP was determined in rat brain hemispheres; inactive at 11 umol/kg; assay type: functional, organism-based; how it was run: as §1
Rattus norvegicus [29] = test: The concentration yielding a half maximal decrease of the 5-HTP was determined in rat brain striatum; inactive at 11 umol/kg; assay type: functional, organism-based; how it was run: as §1
Rattus norvegicus [30] = test: The concentration yielding a half maximal decrease of the DOPA was determined in rat brain hemispheres; inactive at 11 umol/kg; assay type: functional, organism-based; how it was run: as §1
Rattus norvegicus [31] = species: Rattus norvegicus; test: The concentration yielding a half maximal decrease of the DOPA was determined in rat brain striatum. pED50 values in parenthesis; assay type: functional

CCCN(CCC)C1CCc2cc3cc[nH]c3cc2C1 (stereo not drawn)
ED50 (Rattus norvegicus [1]): inactive
ED50 (Rattus norvegicus [2]): inactive
ED50 (Rattus norvegicus [3]): Weak activity
ED50 (Rattus norvegicus [4]): inactive
ED50 (Rattus norvegicus [5]): Weak activity
ED50 (Rattus norvegicus [6]): Weak activity
Activity (Rattus norvegicus [7]): 51 Counts 30min-1

CCCN(CCC)[C@@H]1CCc2ccc3[nH]cc(C=O)c3c2C1
pED50 (Rattus norvegicus [8]): 6.34
ED50 (Rattus norvegicus [9]): inactive
Ki (D(2) dopamine receptor): 382 nM
ED50 (Rattus norvegicus [10]): inactive
bioavailability [11]: 46%
AUC [12]: 431 pM/kg
half-life [13]: 1.5 h
ED50 (Rattus norvegicus [14]): inactive
pED50 (Rattus norvegicus [15]): 7.14
Cmax [16]: 108 nM
ED50 (Rattus norvegicus [17]): 0.072 µmol/kg
Tmax [18]: 2.5 h
ED50 (Rattus norvegicus [19]): 0.12 µmol/kg
ED50 (Rattus norvegicus [20]): 0.45 µmol/kg
ED50 (Rattus norvegicus [21]): 15%
pED50 (Rattus norvegicus [22]): 6.91
Tmax [23]: 2 min
Counts/30 min (Rattus norvegicus [24]): 162
Cmax [25]: 712 nM

CCCN(CCC)C1CCc2ccc(O)cc2C1 (stereo not drawn)
ED50 (Rattus norvegicus [26]): 0.027 µmol/kg
ED50 (Rattus norvegicus [27]): inactive
ED50 (Rattus norvegicus [28]): inactive
ED50 (Rattus norvegicus [29]): inactive
Counts/30 min (Rattus norvegicus [24]): 170
ED50 (Rattus norvegicus [30]): inactive
ED50 (Rattus norvegicus [31]): 0.03 µmol/kg
